Experimental findings from ChEMBL document CHEMBL2057092, “The SAR analysis of TRPV1 agonists with the α-methylated B-region” (Bioorg Med Chem Lett, 2012) are described below.

Assay [1] deals with T1, Transient receptor potential cation channel subfamily V member 1 (Rattus norvegicus, UniProt O35433). As to the kind of experiment: Agonist activity at rat TRPV1 expressed in CHO cells assessed as calcium uptake. Format: functional, cell-based. In a few lines:
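Functional agonism was read as 45Ca2+ uptake in CHO cells heterologously expressing rat TRPV1.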

Assay [2] concerns the target T1, Transient receptor potential cation channel subfamily V member 1. As to the kind of experiment: Displacement of [3H]RTX from rat TRPV1 expressed in CHO cells. Format: cell-based.
The target of assay [3] is Transient receptor potential cation channel subfamily V member 1 (Rattus norvegicus) (UniProt O35433). Briefly: Antagonist activity at rat TRPV1 expressed in CHO cells assessed as inhibition of calcium uptake at 30 uM. Type of assay: functional, cell-based.
Assay [4] has the same target. Briefly: Agonist activity at rat TRPV1 expressed in CHO cells assessed as calcium uptake at 300 nM relative to capsaicin. Type of assay: functional, cell-based.

Chain of Transient receptor potential cation channel subfamily V member 1 (Rattus norvegicus) (O35433 whole entry): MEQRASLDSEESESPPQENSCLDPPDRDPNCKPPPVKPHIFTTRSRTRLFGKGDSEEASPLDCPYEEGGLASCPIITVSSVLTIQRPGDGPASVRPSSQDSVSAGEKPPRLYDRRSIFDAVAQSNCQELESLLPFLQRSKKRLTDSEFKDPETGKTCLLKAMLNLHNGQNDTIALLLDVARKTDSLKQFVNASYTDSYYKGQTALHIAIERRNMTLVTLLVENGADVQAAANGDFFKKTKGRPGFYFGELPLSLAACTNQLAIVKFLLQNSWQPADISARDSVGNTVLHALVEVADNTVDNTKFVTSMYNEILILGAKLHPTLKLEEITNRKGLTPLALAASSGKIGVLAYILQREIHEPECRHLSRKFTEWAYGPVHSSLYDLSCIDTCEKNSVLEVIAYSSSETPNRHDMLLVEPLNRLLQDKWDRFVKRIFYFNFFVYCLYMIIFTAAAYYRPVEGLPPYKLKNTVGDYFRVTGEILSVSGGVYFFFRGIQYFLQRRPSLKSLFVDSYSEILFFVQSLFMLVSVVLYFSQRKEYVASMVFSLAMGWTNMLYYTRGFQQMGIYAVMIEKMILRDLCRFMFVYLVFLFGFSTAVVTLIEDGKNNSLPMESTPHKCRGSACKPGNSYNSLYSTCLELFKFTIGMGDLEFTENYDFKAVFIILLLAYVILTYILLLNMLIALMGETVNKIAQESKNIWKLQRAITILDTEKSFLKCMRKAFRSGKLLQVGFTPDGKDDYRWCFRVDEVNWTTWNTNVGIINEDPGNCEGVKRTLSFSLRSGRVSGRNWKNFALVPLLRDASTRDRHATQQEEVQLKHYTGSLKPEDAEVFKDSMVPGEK
T1 sequence (O35433 whole entry): as above

As a reminder, the EC50 is the concentration that produces a half-maximal response. One may read the Ki as a measure of affinity in units of concentration, obtained from inhibition or displacement. A low value points to tighter binding. With `CCCCCCCCNC(=O)C(C)c1ccc(O)c(OC)c1` (stereo unspecified), the 50% effective concentration (EC50) in assay [1] was 130 nM. The inhibitory constant (Ki) in assay [2] is 744 nM.
Usually inhibition stands for the percentage by which the read-out fell short of the control. For `CC(C)(C)c1ccc(CNC(=O)Cc2ccc(OCCN)c(Cl)c2)cc1`, in assay [3], the inhibition turned out to be 56%. In addition, in assay [4], the Activity amounted to 36%. The compound also showed a Ki in assay [2] of 2470 nM.
Regarding `CCCCCCCCC(=O)NC(C)c1ccc(O)c(OC)c1` (stereo unspecified), the inhibition in assay [3] came out at 44%. The 50% effective concentration (EC50) in assay [1] was determined as 1580 nM. For the same compound, the Activity in assay [4] turned out to be 72%. Moreover, in assay [2], the affinity, expressed as Ki, was 4280 nM.
For the compound `CCCCCCCCCC(=O)NC(C)c1ccc(O)c(OC)c1` (stereo unspecified), the inhibition in assay [3] came out at 28%. Also, the 50% effective concentration (EC50) in assay [1] came to 1250 nM. This compound also returned an inhibition constant Ki in assay [2] of 3300 nM.
For `COc1cc(C(C)C(=O)NCc2ccc(C(C)(C)C)cc2)ccc1OCCN` (stereo unspecified), in that order: 16%, 238 nM and 504 nM.
For the compound `CCCCCCCC/C=C\CCCCCCCC(=O)NCc1ccc(O)c(OC)c1` [OLVANIL], in assay [1], the EC50 amounted to 202 nM. In assay [2], the inhibitory constant (Ki) came to 142 nM.
As to `COc1cc(C/N=C(\S)NCc2ccc(C(C)(C)C)cc2)ccc1OCCN`, the 50% effective concentration (EC50) in assay [1] came out at 132 nM. In addition, in assay [2], the Ki was 84 nM.
As to `COc1cc(CNC(=S)NCc2ccc(C(C)(C)C)cc2)ccc1O`, the concentration for a half-maximal effect (EC50) in assay [1] turned out to be 2.6 nM.
As for `CC(C(=O)NCc1ccc(C(C)(C)C)cc1)c1ccc(OCCN)c(F)c1` (stereo unspecified), in assay [4], the Activity was found to be 91%. The compound further gave a Ki in assay [2] of 2160 nM.
As to `CCCCCCCCNC(=O)Cc1ccc(O)c(OC)c1`, the EC50 in assay [1] is 77 nM. Further, the affinity in assay [2], expressed as Ki, was 848 nM.
As for `CCCCCCCCCC(=O)NCc1ccc(O)c(OC)c1`, in assay [1], the 50% effective concentration (EC50) came to 83 nM. The compound also displayed an inhibition constant Ki in assay [2] of 864 nM.
For `CC(C(=O)NCc1ccc(C(C)(C)C)cc1)c1ccc(OCCN)c(Cl)c1` (stereo unspecified), the inhibition in assay [3] came to 38%. For the same compound, the Activity in assay [4] came to 75%. Moreover, in assay [2], the Ki is 380 nM.
Take `CCCCCCCCC(=O)NCc1ccc(O)c(OC)c1` [NONIVAMIDE]: in assay [1], the EC50 came out at 223 nM. The affinity in assay [2], expressed as Ki, was 1220 nM.
Turning to `CC(C(=O)NCc1ccc(C(C)(C)C)cc1)c1ccc(O)c(Cl)c1` (stereo unspecified), in assay [3], the inhibition worked out at 9%. Further, the Activity in assay [4] is 77%. This compound had a Ki in assay [2] of 33.1 nM.
For `CCCCCCCCCNC(=O)Cc1ccc(O)c(OC)c1`, the EC50 in assay [1] is 61 nM. The same compound returned an inhibitory constant (Ki) in assay [2] of 240 nM.
Turning to `CCCCCCCC/C=C/CCCCCCCC(=O)NC(C)c1ccc(O)c(OC)c1` (stereo unspecified), in assay [1], the EC50 was found to be 678 nM. In addition, the inhibition constant Ki in assay [2] came out at 226 nM.
`COc1cc(C(C)NC(=S)NCc2ccc(C(C)(C)C)cc2)ccc1O` (stereo unspecified): the inhibition in assay [3] worked out at 35%. The EC50 in assay [1] amounted to 380 nM. In assay [4], the Activity is 70%. This compound also displayed a Ki in assay [2] of 194 nM.
Regarding `CC(C(=O)NCc1ccc(C(C)(C)C)cc1)c1ccc(O)c(F)c1` (stereo unspecified), the inhibition in assay [3] is 20%. Moreover, in assay [1], the half-maximal effective concentration (EC50) was 221 nM. The compound further showed an inhibition constant Ki in assay [2] of 178 nM.
Take `COc1cc(C(C)NC(=S)NCc2ccc(C(C)(C)C)cc2)ccc1OCCN` (stereo unspecified): in assay [1], the EC50 came out at 5800 nM. Moreover, the inhibition constant (Ki) in assay [2] is 1430 nM.
For `CC(C)(C)c1ccc(CNC(=O)Cc2ccc(O)c(Cl)c2)cc1`, in assay [1], the EC50 was determined as 206 nM. In assay [2], this compound had an inhibition constant Ki of 132 nM.
`COc1cc(C(C)C(=O)NCCCc2ccc(C)c(C)c2)ccc1O` (stereo unspecified): the concentration giving a half-maximal response (EC50) in assay [1] amounted to 21.3 nM. The compound also yielded an inhibition constant Ki in assay [2] of 177 nM.
For `CCCCCCCCCNC(=O)C(C)c1ccc(O)c(OC)c1` (stereo unspecified), the concentration giving a half-maximal response (EC50) in assay [1] stood at 26.3 nM. The inhibition constant (Ki) in assay [2] is 159 nM.
For `COc1cc(C(C)C(=O)NCCCc2ccc(C)c(C)c2)ccc1OCCN` (stereo unspecified), in that order: 404 nM and 518 nM.
Take `COc1cc(CC(=O)NCCCc2ccc(C)c(C)c2)ccc1OCCN` [DAVASAICIN]: the EC50 in assay [1] worked out at 589 nM. Also, the affinity in assay [2], expressed as Ki, was 930 nM.
Take `COc1cc(C(C)C(=O)NCc2ccc(C(C)(C)C)cc2)ccc1O` (stereo unspecified): the inhibition in assay [3] came to 15%. Further, the concentration for a half-maximal effect (EC50) in assay [1] came to 24 nM. This compound also had an inhibition constant (Ki) in assay [2] of 308 nM.
`CC(C)(C)c1ccc(CNC(=O)Cc2ccc(O)c(F)c2)cc1`: the inhibition in assay [3] turned out to be 30%. In assay [1], the EC50 worked out at 911 nM. In addition, the inhibitory constant (Ki) in assay [2] amounted to 808 nM.
The corresponding values for `COc1cc(CC(=O)NCc2ccc(C(C)(C)C)cc2)ccc1OCCN` are 12%, 358 nM and 1230 nM.
Regarding `COc1cc(CC(=O)NCCCc2ccc(C)c(C)c2)ccc1O`, the EC50 in assay [1] was found to be 41 nM. In assay [2], this compound yielded an inhibitory constant (Ki) of 354 nM.
Take `CC(C)(C)c1ccc(CNC(=O)Cc2ccc(OCCN)c(F)c2)cc1`: in assay [3], the inhibition was determined as 18%. Further, the Activity in assay [4] turned out to be 63%. Besides, the Ki in assay [2] is 10100 nM.
